Results from ChEMBL document CHEMBL1255441, “Pharmacokinetics of cefotaxime and desacetylcefotaxime in infants during extracorporeal membrane oxygenation” (Antimicrob Agents Chemother, 2010).

Columns and labels:
Format in all cases: ADME, organism-based
Design in all cases: dose 50 mg/kg, route intravenous
[1] = Clearance in infant during extracorporeal membrane oxygenation at 50 mg/kg, iv dosed 2 to 3 times per day as bolus dose; details: human, in vivo
Procedure, shortened: (§1)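 Infants on ECMO (n=37; PNA 0.67–199 days; 2.0–6.2 kg). Cefotaxime given as an IV bolus (≤3 min) into the extracorporeal line after the oxygenator. Dosing: 50 mg/kg b.i.d. for PNA <1 week, 50 mg/kg t.i.d. for 1–4 weeks, 37.5 mg/kg q.i.d. for >4 weeks. Routine venous circuit samples (EDTA), including post-decannulation up to 24 h. Cefotaxime and desacetyl metabolite measured by LC-MS (LOQ 0.2 mg/liter). One-compartment NONMEM population model.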

[2] = Volume of distribution in infant during extracorporeal membrane oxygenation at 50 mg/kg, iv dosed 2 to 3 times per day as bolus dose; details: human, in vivo; procedure, shortened: as §1
Homo sapiens [3] = experiment: Clearance in infant during extracorporeal membrane oxygenation assessed as desacetylcefotaxime at 50 mg/kg, iv dosed 2 to 3 times per day as bolus dose; details: in vivo; procedure, shortened: as §1
Homo sapiens [4] = experiment: Volume of distribution in infant during extracorporeal membrane oxygenation assessed as desacetylcefotaxime at 50 mg/kg, iv dosed 2 to 3 times per day as bolus dose; details: in vivo; procedure, shortened: as §1
[5] = Clearance in infant weighing 2 to 6.2 kg weight during extracorporeal membrane oxygenation at 50 mg/kg, iv dosed 2 to 3 times per day as bolus dose; details: human, in vivo; procedure, shortened: as §1
[6] = Elimination half life in infant weighing 2 to 6.2 kg weight during extracorporeal membrane oxygenation at 50 mg/kg, iv dosed 2 to 3 times in a day bolus dose; details: human, in vivo, read-out: beta t1/2 (converted); procedure, shortened: as §1
Homo sapiens [7] = experiment: Elimination half life in infant weighing 2 to 6.2 kg weight during extracorporeal membrane oxygenation assessed as desacetylcefotaxime at 50 mg/kg, iv dosed 2 to 3 times per day as bolus dose; details: in vivo; procedure, shortened: as §1
[8] = Clearance in infant weighing 2 to 6.2 kg weight at 50 mg/kg, iv dosed 2 to 3 times per day as bolus dose; details: human, in vivo; procedure, shortened: as §1
Homo sapiens [9] = experiment: Clearance in infant weighing 2 to 6.2 kg weight assessed as desacetylcefotaxime at 50 mg/kg, iv dosed 2 to 3 times per day as bolus dose; details: in vivo; procedure, shortened: as §1
[10] = Clearance in infant weighing 2 to 6.2 kg weight after extracorporeal membrane oxygenation at 50 mg/kg, iv dosed 2 to 3 times per day as bolus dose; details: human, in vivo; procedure, shortened: as §1
Homo sapiens [11] = experiment: Clearance in infant weighing 2 to 6.2 kg weight after extracorporeal membrane oxygenation assessed as desacetylcefotaxime at 50 mg/kg, iv dosed 2 to 3 times per day as bolus dose; details: in vivo; procedure, shortened: as §1
[12] = Clearance in infant weighing 2 to 6.2 kg weight after extracorporeal membrane oxygenation at 50 mg/kg, iv dosed 2 to 3 times per day as bolus dose measured after 72 hrs; details: human, in vivo; procedure, shortened: as §1
Homo sapiens [13] = experiment: Clearance in infant weighing 2 to 6.2 kg weight after extracorporeal membrane oxygenation assessed as desacetylcefotaxime at 50 mg/kg, iv dosed 2 to 3 times per day as bolus dose measured after 72 hrs; details: in vivo; procedure, shortened: as §1

clearance [1]: 6 mL/min
Vd [2]: 1.82 L
CL (Homo sapiens [3]): 1.46 L/h
Vd (Homo sapiens [4]): 11 L
clearance [5]: 4.33 mL/min
half-life [6]: 1.6 h
beta t1/2 (Homo sapiens [7]): 0.8 h
clearance [8]: 5 mL/min
CL (Homo sapiens [9]): 1.37 L/h
clearance [10]: 3.67 mL/min
CL (Homo sapiens [11]): 0.18 L/h
clearance [12]: 6.67 mL/min
CL (Homo sapiens [13]): 1.38 L/h
SMILES: CO/N=C(\C(=O)N[C@@H]1C(=O)N2C(C(=O)O)=C(COC(C)=O)CS[C@H]12)c1csc(N)n1 [CEFOTAXIME]
